Here are results for 1 substance from ChEMBL document CHEMBL1143161, “Non-charged thiamine analogs as inhibitors of enzyme transketolase” (Bioorg Med Chem Lett, 2008).

The subject of data set [1] is Cc1ncc(Cc2c(C)c(CCO)nn2C)c(N)n1. The data set can be described thus: (§1) Ratio of kcat to Km for thiamine […]. Summed up:
(§2)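 Enzymatic TPPK assay with kcat/Km derived, run in triplicate. The value is the average, with data within 2-fold of the mean.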

The subject of data set [2] is Cc1ncc(Cn2c(C)c(CCO)sc2=O)c(N)n1. Described as §1. Summed up: as §2
Data set [3] concerns Cc1ncc(C[n+]2csc(CCO)c2C)c(N)n1. The data set is described as §1. Summed up:
as §2

Data set [4] deals with CC(=O)Nc1ncc(Cc2csc(CCO)c2C)c(N)n1. The data set is described as §1. Summed up:
as §2

Data set [5] deals with Cc1c(Cc2cnc(C(F)(F)F)nc2N)csc1CCO. Described as §1. In outline: as §2
Data set [6] has as its system Cc1c(Cc2cnc(C(C)C)nc2N)csc1CCO. The data set is described as §1. In outline: as §2
The subject of data set [7] is Cc1ncc(Cc2csc(CCO)c2C)c(N)n1. The data set is described as §1. In outline:
as §2

For data set [8], the system named is Cc1c(Cc2cnc(C3CC3)nc2N)csc1CCO. The data set is described as §1. In outline:
as §2

Another data set concerns Cc1c(Cc2cncnc2N)csc1CCO. The data set is described as §1. In outline:
as §2

Data set [9] has as its system Cc1c(Cc2cnc(-c3ccccc3)nc2N)csc1CCO. Described as §1. In outline: as §2

Turning to “Thiamine pyrophosphokinase 1 (Homo sapiens), Q9H3S4”, the kcat/Km is 1.9 10^-5/nM/s in [1]; 1 10^-5/nM/s in data set [2]; 1.2 10^-5/nM/s in [3]; 1.1 10^-6/nM/s in [4]; 8.5 10^-4/nM/s in data set [5]; 2.4 10^-5/nM/s in data set [6]. Also, the kcat/Km is 3.4 10^-5/nM/s in data set [7], 2.7 10^-5/nM/s in [8], 1.2 10^-5/nM/s in the data set with Cc1c(Cc2cncnc2N)csc1CCO and 1 10^-6/nM/s in [9].
